Test results taken from PubChem BioAssay.
A number with no mark means an inactive call. Records with an inconclusive call do not appear. Calls of active or inactive are those of the source.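 Rule for the calls, unless noted: active = RAM network inhibition above 8.4% in each of two replicates, 3 SD over the compound average; inconclusive = above 8.4% inhibition in only one replicate; inactive = 8.4% inhibition or less in each replicate.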

Experiments:
[1] = OD615 S. cerevisiae growth inhibition, permissive medium, pilot counter-assay, permissive growth control for S. cerevisiae lifespan shortening project (AID 705;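 active = growth inhibition above 25% in both replicates, a cutoff set 3 SD above the mean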); conditions: OD615, 24 h, at 10 µM, stronger effect = higher value
Outline: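 Material: engineered DeaD yeast; compound dosing: one dose 10 µM, DMSO 0.25% final; measure: yeast growth inhibition indicated by reduced 24 h OD615; detection: OD615 turbidity read; incubation: cells pre-grown 4 h, then 24 h compound exposure, 30 °C humidified; medium: permissive synthetic complete medium with raffinose and galactose carbon sources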

[2] = Restrictive medium S. cerevisiae growth inhibition, OD615, pilot screen of yeast lifespan reduction project, restrictive growth control (AID 706;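 active = growth inhibition above a set limit, 3 SD over mean compound inhibition, in both replicates, cut at about 43% in these data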;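 note: modified DeaD lifespan yeast strain shifted to restrictive glucose medium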); conditions: OD615, 48 h, at 10 µM, stronger effect = higher value
Outline: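 material = engineered S. cerevisiae DeaD strain | medium = glucose-based CSMM-D restrictive medium | times = 4 h pre-incubation, 48 h exposure at 30 °C | technique = OD615 absorbance reading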

[3] = viability gain of MRP-1-high H69AR cells under doxorubicin, pilot screen, MRP-1 activator project, CellTiter-Glo, duplicate (AID 807;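 active = viability increase at or above a cutoff of the median across tested compounds plus 3 SD, cut at about 8.5% in these data, passing the limit was not always enough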;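 note: compound pretreatment 18-22 h then 72 h combined with doxorubicin; 0% = doxorubicin alone and 100% = vehicle without doxorubicin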); conditions: H69AR viability with doxorubicin, CellTiter-Glo luminescence; at 10 µM; stronger effect = higher value
[4] = growth suppression of beta-catenin knockout HCT116, pilot screen, human colon tumor cells (AID 823;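 active = cell viability at or below a set limit in both duplicate runs, the limit being the all-compound median minus 4 SD, cut at about 23% in these data, passing the limit was not always enough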;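 note: 0% = wells killed by 20 µM Hyamine and 100% = untreated DMSO cell wells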); conditions: CellTiter-Glo, 60 h, at 10 µM, stronger effect = lower value
[5] = growth suppression of PTEN-deleted HCT116, pilot screen, cell-based, HCT116 clonal line, CellTiter-Glo (AID 824;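 active = viability at or below 27.92% in each of two runs, the all-compound median minus 4 SD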;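 note: 0% = 20 µM Hyamine control and 100% = vehicle cell control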); conditions: 60 h, at 10 µM, stronger effect = lower value
[6] = inhibitors of the yeast RAM network, pilot screen, dse1pr::URA3 reporter, 5-FOA selection (AID 869;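 active = inhibition over a set limit, the all-compound mean plus 3 SD, in both replicate runs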;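 note: 0% = DMSO wells with no growth and 100% = 10 µM 1-NA-PP1 with full growth; RAM network block rescues cells from 5-FOA so hits raise OD615 growth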); conditions: S. cerevisiae dse1pr::URA3 5-FOA growth, OD615, 2 d; at 10 µM; stronger effect = higher value; strain carries analog-sensitive mutant Cbk1 kinase
[7] = RAM signaling pathway blockade in yeast – S. cerevisiae, Pdr1DBD-CYC8 efflux-inhibited sensitized strain, primary screen (AID 1298);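 note: 0% = DMSO untreated cells without growth and 100% = 10 µM 1-NA-PP1 full growth; higher means more yeast growth rescued from 5-FOA killing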; conditions: S. cerevisiae cbk1-as DSE1-URA3 strain, 5-FOA growth OD615, 2 d; at 50 µM; stronger effect = higher value

Row | Structure (SMILES) | growth inhibition [1] [%] | growth inhibition [2] [%] | viability increase [3] [%] | viability [4] | viability [5] | inhibition [6] [%] | RAM network inhibition [7] [%]
1 | Cc1nc2scc(-c3cccs3)c2c(=O)o1 | -24 | 14.4 | -1.96 | 95.8% | 98.7% | 1.73 | 3.15
2 | COc1cccc(-c2cc(N)nn2C(=O)Nc2ccc(Cl)cc2)c1 | -15.4 | -29.3 | -2.28 | 105% | 90.7% | -0.025 | 0.22
3 | CCCC(=O)c1ccc(N2CCOCC2)c(F)c1 | -7.96 | -9.48 | 5.59 | 98.7% | 98.2% | -0.25 | 0.58
4 | CC1CC(C)(C)Nc2ccc(OC(=O)c3ccco3)cc21 (configuration not stated) | 7.66 | 5.69 | -7.85 | 1.57% (active) | 1.59% (active) | 0.51 | 3.36
5 | CC1(C)C(c2ccc(Cl)cc2)=[N+]([O-])C2(CCCC/C2=N\O)N1O (configuration not stated) | -15.4 | -4.64 | 1.21 | 96.5% | 94.2% | 0.555 | 6.93
6 | O=S(=O)(NCc1csc(-c2ccccc2)n1)c1ccc(Cl)s1 | -17.6 | -16.7 | -0.6 | 96.9% | 102% | 0.21 | 5.99
7 | O=C(O)c1ccc(-n2cccc2)cc1O | -2.21 | -13.1 | -1.52 | 96.8% | 101% | 0.285 | -0.83
8 | CCCOc1nc2c(c(=O)n(C)c(=O)n2C)n1CCC | -7.2 | -10.2 | -2.13 | 82.2% | 86.6% | 1.4 | -0.88
9 | COc1cc(C2C(C(=O)Nc3ccccc3OC)=C(C)Nc3ncnn32)ccc1O (configuration not stated) | -14.3 | 14.1 | -2.38 | 100% | 95.3% | 1.42 | -0.99
10 | COc1ccc(N2CCN(C(=O)c3sc4nc(-c5ccc(F)cc5)cn4c3C)CC2)cc1 | -10.6 | -19.7 | -4.7 | 102% | 95.6% | 2.24 | 3.45
11 | CCC(=O)NCc1nc2ccccc2n1Cc1ccccc1F | -7.37 | -27 | -0.04 | 99.1% | 99.2% | 0.885 | 2.45
12 | CC(C)C12CN3CC(C(C)C)(CN(C1)C3c1ccccc1)C2O (configuration not stated) | 6 | 2.74 | -1.42 | 96.2% | 93.6% | 1.8 | 3.93
13 | COCCNS(=O)(=O)c1cccc2cccnc12 | -1.37 | 12.8 | -1.69 | 97.8% | 92.2% | 2.52 | 2.27
14 | COc1ccc(NC(=O)C2CCCN(S(=O)(=O)c3cccnc3)C2)c(OC)c1 (configuration not stated) | -9.3 | -2.6 | 1.08 | 104% | 97.1% | 1.57 | -0.22
15 | CC1CCCN(c2ncnc3c2cnn3-c2ccc(Cl)cc2)C1 (configuration not stated) | -6.17 | -16.3 | 0.48 | 76% | 79.3% | -1.04 | 4.37
16 | CC(=O)c1ccc(OCC(C)C)c(CC(C(N)=O)C(N)=O)c1 | 1.42 | -5.6 | -1.7 | 108% | 96.1% | 1.66 | -0.2
17 | CCOc1cc(N2CCOCC2)c(OCC)cc1NC(=O)c1cc(-c2ccco2)nc2ccccc12 | 1.62 | -4.63 | -5.6 | 65.4% | 60.8% | 0.475 | 6.51
18 | COc1ccc(NC(=O)Cc2nc3ccccc3[nH]2)cc1 | 0.43 | 6.96 | -1.06 | 58.9% | 92.5% | 0.695 | -1.49

Row | Structure (SMILES) | growth inhibition [1] [%] | growth inhibition [2] [%] | viability increase [3] [%] | viability [4] | viability [5] | inhibition [6] [%] | RAM network inhibition [7] [%]
19 | CCN(CC)S(=O)(=O)c1ccc(Cl)c(C(=O)NC)c1 | -15.4 | -16.3 | -0.22 | 105% | 96.4% | 0.985 | 3.63
20 | Cc1cc(=O)c2c(C)nn(-c3ccccc3)c2[nH]1 | -2.51 | 2.11 | -2.26 | 96.7% | 92.3% | 2.23 | 1.4
21 | CCOC(=O)Cn1c(C(C)=O)nc2ccccc21 | -18.1 | -25.1 | 0.94 | 102% | 94.8% | 0.28 | 0.32
22 | O=C(CN1CCN(CC(=O)Nc2ccccn2)CC1)Nc1ccccn1 | -2.54 | -0.335 | -0.95 | 98.6% | 97.6% | 0.705 | 6.03
23 | O=C(CC1Oc2ccccc2NC1=O)NCc1ccccc1 (configuration not stated) | 0.945 | -4.32 | -0.93 | 105% | 100% | 3.42 | 4.73
24 | O=C(NCCO)c1ccc(-c2nnc(N3CCOCC3)c3ccccc23)cc1 | -8.54 | -14.4 | 0.15 | 89.1% | 89.6% | 0.425 | 3.24
25 | COc1ccc(C)cc1NC(=O)c1ccoc1C | -1.21 | 4.09 | 0.93 | 99.5% | 87.8% | 0.62 | 7.87
26 | O=C1C(O)CC2c3ccccc3CC3(CCCC3)N12 (configuration not stated) | -14.1 | -11.3 | -0.65 | 99.4% | 90.4% | 0.65 | 8.18
27 | COc1ccc(-c2c(C)oc3cc(O)cc(O)c3c2=O)cc1OC | -12.4 | -5.23 | -1.14 | 109% | 93.8% | 1.01 | 4.79
28 | CCN(CC)Cc1c[nH]c2c(C(=O)OC)cccc12 | -11.4 | -23.5 | -4.51 | 101% | 94.9% | 2 | -1.31
29 | CCOc1ccc2nc(NC(=O)COC)sc2c1 | -7.05 | -13.8 | 0.64 | 102% | 102% | 1.05 | 1.66
30 | O=C(CCCOc1ccccc1)Nc1ccc2c(c1)OCCO2 | 1.88 | 7.45 | -4.17 | 102% | 102% | 1.16 | 3.58
31 | CCOC(=O)C1CCN(C(c2cccs2)c2sc3nc(C)nn3c2O)CC1 (configuration not stated) | -2.81 | -7.96 | -0.58 | 105% | 99.3% | 0.905 | 3.86
32 | CC(Oc1ccc(Cl)cc1Cl)C(=O)NCCCN(C)C (configuration not stated) | -0.77 | 4.78 | -2.25 | 99.6% | 100% | 1.79 | 0.78
33 | CCOc1cccc(-c2nc(C(N)=O)c3[nH]c(=O)n(-c4cccc(Cl)c4)c3n2)c1O | -2.52 | -7.1 | -2.06 | 101% | 93.1% | 0.85 | 2.67
34 | CCOc1ccccc1NC(=O)CSc1nc2c(c(=O)n1C)SC(C)C2 (configuration not stated) | -8.29 | -4.14 | -2.89 | 92.3% | 89.1% | 2 | 4.44
35 | CC(C)N(Cc1nc(-c2ccc(Cl)cc2)no1)C(=O)CCCN1C(=O)c2ccccc2C1=O | -14.4 | -15.6 | 5.41 | 104% | 91.6% | 1.4 | 6.24
36 | O=C(NC1CCN(Cc2ccccc2)CC1)c1ccccc1F | -3.78 | -11.1 | -1.39 | 95% | 98.9% | 2.02 | -0.41
